Measured values reported in ChEMBL document CHEMBL1122685, “Identification of an acridine photoaffinity probe for trypanocidal action” (1984).

Columns and labels:
Type in all cases: functional
Trypanosoma brucei [1] = experiment: Compound is evaluated for trypanocidal activity against Trypanosoma brucei, by exposing the parasites directly to compound prior to injection to mice at 10 E-6 M concentration in dark conditions
Method in brief: (§1)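 T. brucei EATRO 110 was separated from blood on DEAE-cellulose and washed in Tris-saline-glucose (TSG). Parasites at 5×10^6/mL in TSG were gently rotated 10 min with drug at the final concentration, kept dark under a red safelight until injection. Swiss mice, five per group, received 5×10^5 parasites ip in 0.1 mL. Read-out was mean days survival ±SD over 30 days, against untreated-parasite controls.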

Trypanosoma brucei [2] = experiment: Compound is evaluated for trypanocidal activity against Trypanosoma brucei, by exposing the parasites directly to compound prior to injection to mice at 10 E-6 M concentration in presence of light
Method in brief: (§2)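 DEAE-purified T. brucei EATRO 110 at 5×10^6/mL in TSG was mixed with drug at the final concentration by gentle rotation for 10 min. Samples were light-activated for 10 min under a 30W fluorescent lamp 4 cm above. 5×10^5 treated parasites in 0.1 mL were injected ip into Swiss mice, five per group. Survival was scored daily for 30 days and reported as mean days ±SD, with untreated controls.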

Trypanosoma brucei [3] = experiment: Compound is evaluated for trypanocidal activity against Trypanosoma brucei, by exposing the parasites directly to compound prior to injection to mice at 10 E-4 M concentration in dark conditions; method in brief: as §1
Trypanosoma brucei [4] = experiment: Compound is evaluated for trypanocidal activity against Trypanosoma brucei, by exposing the parasites directly to compound prior to injection to mice at 10 E-4 M concentration in presence of light; method in brief: as §2
Trypanosoma brucei [5] = experiment: Compound is evaluated for trypanocidal activity against Trypanosoma brucei, by exposing the parasites directly to compound prior to injection to mice at 10 E-5 M concentration in dark conditions; method in brief: as §1
Trypanosoma brucei [6] = experiment: Compound is evaluated for trypanocidal activity against Trypanosoma brucei, by exposing the parasites directly to compound prior to injection to mice at 10 E-5 M concentration in presence of light; method in brief: as §2
Trypanosoma brucei [7] = experiment: Trypanocidal activity against Trypanosoma brucei, exposure of parasites to compound prior to injection into mice at 10 e-4 M concentration in dark conditions; method in brief: as §1
Trypanosoma brucei [8] = experiment: Trypanocidal activity against Trypanosoma brucei, exposure of parasites to compound prior to injection into mice at 10 e-4 M concentration in presence of light; design: unit: days; method in brief: as §2
Trypanosoma brucei [9] = experiment: Trypanocidal activity against Trypanosoma brucei, exposure of parasites to compound prior to injection into mice at 10 e-5 M concentration in dark conditions; method in brief: as §1
Trypanosoma brucei [10] = experiment: Trypanocidal activity against Trypanosoma brucei, exposure of parasites to compound prior to injection into mice at 10 e-5 M concentration in presence of light; design: unit: days; method in brief: as §2
Trypanosoma brucei [11] = experiment: Trypanocidal activity against Trypanosoma brucei, exposure of parasites to compound prior to injection into mice at 10 e-6 M concentration in dark conditions; method in brief: as §1
Trypanosoma brucei [12] = experiment: Trypanocidal activity against Trypanosoma brucei, exposur of parasites to compound prior to injection into mice at 10 e-6 M concentration in presence of light; design: unit: days; method in brief: as §2
Trypanosoma brucei [13] = experiment: Compound is evaluated for trypanocidal activity against Trypanosoma brucei, by exposing the parasites directly to compound prior to injection to mice at 10 e-5 M concentration in presence of light; method in brief: as §2
Trypanosoma brucei [14] = experiment: Compound is evaluated for trypanocidal activity against Trypanosoma brucei, by exposing the parasites directly to compound prior to injection to mice at 10 e-6 M concentration (pre) in presence of light.
Method in brief: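 Compound was irradiated 1 h before contact with T. brucei EATRO 110 (5×10^6/mL in TSG, final drug concentration). After 10 min gentle rotation, the mixture was irradiated again for 10 min under a 30W fluorescent lamp at 4 cm. 5×10^5 parasites in 0.1 mL were given ip to five Swiss mice per group. Read-out was mean days survival ±SD over 30 days, with untreated controls.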

Trypanosoma brucei [15] = experiment: Compound is evaluated for trypanocidal activity against Trypanosoma brucei, by exposing the parasites directly to compound prior to injection to mice at 10 e-7 M concentration in dark conditions; design: unit: days; method in brief: as §1
Trypanosoma brucei [16] = experiment: Compound is evaluated for trypanocidal activity against Trypanosoma brucei, by exposing the parasites directly to compound prior to injection to mice at 10 e-7 M concentration in presence of light; design: unit: days; method in brief: as §2
Trypanosoma brucei [17] = experiment: Compound is evaluated for trypanocidal activity against Trypanosoma brucei, by exposing the parasites directly to compound prior to injection to mice at 10 e-6 M concentration (pre) in dark conditions
Method in brief: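 Drug was preirradiated 1 h with visible light, then added at the final concentration to T. brucei EATRO 110 (5×10^6/mL in TSG) and rotated 10 min. The parasites were then kept dark with a red safelight. Swiss mice, five per group, were injected ip with 0.1 mL holding 5×10^5 parasites. Mean days survival ±SD was scored over 30 days against untreated-parasite controls.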

| SMILES | Activity (Trypanosoma brucei [1]) | Activity (Trypanosoma brucei [2]) | Activity (Trypanosoma brucei [3]) | Activity (Trypanosoma brucei [4]) | Activity (Trypanosoma brucei [5]) | Activity (Trypanosoma brucei [6]) | Mean survival time of infected mice (days) (Trypanosoma brucei [7]) | Activity (Trypanosoma brucei [8]) | Activity (Trypanosoma brucei [9]) | Activity (Trypanosoma brucei [10]) | Activity (Trypanosoma brucei [11]) | Activity (Trypanosoma brucei [12]) | Activity (Trypanosoma brucei [13]) | Mean survival of mice (days) (Trypanosoma brucei [14]) | Activity (Trypanosoma brucei [15]) | Activity (Trypanosoma brucei [16]) | Activity (Trypanosoma brucei [17]) |
| --- | --- | --- | --- | --- | --- | --- | --- | --- | --- | --- | --- | --- | --- | --- | --- | --- | --- |
| Nc1cccc2nc3ccccc3c(N)c12 | 5.4 | 4.6 | 30 | 30 | 4.6 | 5.6 |  |  |  |  |  |  |  |  |  |  |  |
| [N-]=[N+]=Nc1ccc(Nc2c3ccccc3nc3ccccc23)cc1 |  |  |  |  |  |  | 4.8 | 30 | 4 | 30 | 4.4 | 5.8 |  |  |  |  |  |
| C[n+]1c2ccccc2cc2c(N)cccc21.[Cl-] |  |  |  |  |  |  | 30 | 30 | 4.6 | 6.4 | 4 | 4.2 |  |  |  |  |  |
| C[n+]1c2ccccc2cc2ccc(N)cc21.[Cl-] |  |  |  |  |  |  | 30 |  | 14.2 |  | 6.9 | 30 | 30 | 15.5 | 4.6 | 12.4 |  |
| Nc1c2ccccc2nc2cccc([N+](=O)[O-])c12 |  |  |  |  |  |  | 30 | 30 | 25.4 | 30 | 4.4 | 5.8 |  |  |  |  |  |
| Nc1ccc(Nc2c3ccccc3nc3ccccc23)cc1 |  |  |  |  |  |  | 30 | 30 | 5 | 6.4 | 5.4 | 4.4 |  |  |  |  |  |
| CC[n+]1c(-c2ccccc2)c2cc(N=[N+]=[N-])ccc2c2ccc(N)cc21.[Cl-] |  |  |  |  |  |  |  |  |  |  | 4.6 | 30 |  |  | 4 | 27.4 |  |
| [N-]=[N+]=Nc1c2ccccc2nc2cccc([N+](=O)[O-])c12 |  |  |  |  |  |  | 30 | 30 | 10 | 30 | 4.2 | 6 |  | 4 | 5.4 | 5 |  |
| C[n+]1c2ccccc2cc2c(N=[N+]=[N-])cccc21.[Cl-] |  |  |  |  |  |  | 4.4 | 4.8 | 6.4 | 4.8 |  |  |  |  |  |  |  |
| [N-]=[N+]=Nc1c2ccccc2nc2ccccc12 |  |  |  |  |  |  | 30 | 30 | 30 | 30 | 5 | 30 |  | 4.2 | 4.6 | 4 |  |
| C[n+]1c2cc(N)ccc2cc2ccc(N)cc21.[Cl-] [EUFLAVINE] |  |  |  |  |  |  | 30 |  | 30 | 30 | 6.9 | 30 |  | 30 | 6.3 | 17.8 | 7.8 |
| CN(C)CCCNc1c2ccccc2nc2cccc([N+](=O)[O-])c12 [NITRACRINE] |  |  |  |  |  |  | 30 | 30 | 5.7 | 30 | 5.7 | 22.9 |  | 10.4 | 6 | 6.6 |  |
